An excerpt weighted towards active compounds, which were near 2.6% of everything screened.
BB579 growth dn = chemicals that inhibit yeast BB579 growth in restrictive medium (lifespan-shortening candidates); S. cerevisiae BB579 growth, OD615, 48 h; inhibition, % at 10 µM; 140,000 tested, 0.51% active;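 active means inhibition above a set limit, 3 SD over the mean compound inhibition, cut at about 44% in these data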
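Assay system – yeast BB579 (DeaD) · Dosing – single compound dose of 10 µM, 0.25% DMSO final · Detection – OD615 turbidity measurement · Buffer or medium – CSMM-D restrictive synthetic medium containing dextrose (glucose) · Benchmarks – positive control amphotericin B 10 µg/mL · Incubation – 48 h exposure, 30 °C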
Yeast lifespan up = extends the lifespan of yeast; S. cerevisiae growth with nicotinamide, OD615; deaD strain in restrictive glucose medium; inhibition of the nicotinamide effect, % at 10 µM; 130,000 tested, 0.68% active; AID 775;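 active means inhibition above a set limit, placed 3 SD over the median of all compounds, cut at about 26% in these data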
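Assay system: DeaD-strain S. cerevisiae. Medium: CSMM-D glucose medium, restrictive. Reagent: nicotinamide, 1.5 mM, co-present with compound. Compound: 10 µM single point, 0.25% DMSO. Schedule: culture preincubation 4 h, compound exposure 48 h, both 30 °C. Detection: absorbance at 615 nm.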
RAM inhibit = blocks the yeast RAM network. S. cerevisiae dse1pr::URA3 reporter, 5-FOA growth OD615, 2 d; analog-sensitive cbk1-as2 kinase mutant strain. inhibition, % at 50 µM. 190,000 tested, 1.8% active;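 active means inhibition above a set limit, 3 SD over mean compound inhibition, cut at about 8.4% in these data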;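 further: inhibition rescues growth on 5-FOA so higher OD means more RAM inhibition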
RAM 5-FOA = RAM network inhibition, efflux-deficient strain. AID 1305. S. cerevisiae efflux-deficient reporter strain, 5-FOA growth OD615, 2 days. max inhibition, %. shares compounds with RAM inhibit. 1,200 tested, under 10 active; call rule not given here
Each line names hits and unclear results; the compound was inactive in the other large screens (follow-up assays come after a bar, where shown).

CC(=O)c1ccc(OC(=O)c2ccc(-n3nc(C)cc3C)cc2)cc1	none (no result: BB579 growth dn, Yeast lifespan up)
COc1cccc(NC(=O)Cn2c(=O)n(CC3CCCO3)c(=O)c3ccccc32)c1 (stereo not drawn)	none
Cc1ccc2sc(NC(=O)c3ccc(N4C(=O)CCC4=O)cc3)nc2c1C	RAM inhibit 17 | RAM 5-FOA inactive
COc1cc(CNC(=O)c2cccc(COc3ccc(Cl)cc3)c2)cc(OC)c1	RAM inhibit 12 | RAM 5-FOA inactive
O=C(CSc1nnc(CNC(=O)C23CC4CC(CC(C4)C2)C3)n1-c1ccccc1)Nc1ccccc1	none
CC(=C\c1ccccc1)/C=C1/SC(=S)N(C(C(=O)O)C(C)C)C1=O (stereo not drawn)	RAM inhibit 21 (no result: BB579 growth dn, Yeast lifespan up) | RAM 5-FOA inactive
COc1cccc(N=C2SC(C(=O)Nc3ccccc3F)CC(=O)N2C)c1 (stereo not drawn)	none
O=C(Nc1ccc2nc3n(c(=O)c2c1)CCCC3)c1cc([N+](=O)[O-])ccc1F	none
CNC(=O)COC(=O)/C=C/c1cccc(F)c1	none (no result: BB579 growth dn, Yeast lifespan up)
COc1ccc2c(c1)CCc1c(C(=O)Nc3ccc(OC)c(OC)c3)noc1-2	none
COc1ccc2c(c1)C(=O)/C(=C/C=C/c1ccccc1)CC2	RAM inhibit 15 (no result: Yeast lifespan up) | RAM 5-FOA inactive
Cc1ccc(C(=O)NCCNS(C)(=O)=O)cc1	none (no result: BB579 growth dn, Yeast lifespan up)
C=CCc1ccc(OCCCCNC2CCCC2)c(OC)c1	none (no result: BB579 growth dn, Yeast lifespan up)
COC(=O)C(Cc1ccccc1)NC(=O)C12CC3CC(CC(C3)C1)C2 (stereo not drawn)	none
CC(C)CC1=NN2C(=N)/C(=C\c3coc4ccccc4c3=O)C(=O)N=C2S1	RAM inhibit 14 (no result: BB579 growth dn, Yeast lifespan up) | RAM 5-FOA inactive
Cc1ccccc1OCCC(=O)Nc1ccc(Cl)cc1F	none
COc1ccc(NC(=O)CSc2ncnc3c2cnn3CCc2ccccc2)cc1	none
O=C(Cn1nc(-c2ccc3c(c2)OCCO3)ccc1=O)Nc1cccc(NC(=O)c2ccccn2)c1	none (no result: BB579 growth dn, Yeast lifespan up)
CCN1C(=O)c2cccc3c(S(=O)(=O)NCCc4c[nH]c5ccccc45)ccc1c23	none
O=C(O)CC/C(=C\c1ccc(N2CCOCC2)c([N+](=O)[O-])c1)c1nc2ccccc2s1	none (no result: BB579 growth dn, Yeast lifespan up)
Cc1cccc(-n2c(C)cc(/C=C3\C(=N)N4N=C(CC(C)C)SC4=NC3=O)c2C)c1	none
COc1cccc(CNC(=O)CN2C(=O)CC(c3ccccc3)=Nc3ccccc32)c1	RAM inhibit 13 (no result: BB579 growth dn, Yeast lifespan up) | RAM 5-FOA inactive
O=C(/C=C/c1cccc([N+](=O)[O-])c1)NCc1ccc2c(c1)OCO2	none
Cc1nnc(NC(=O)CSc2ccc3nnc(-c4cccnc4)n3n2)s1	none (no result: BB579 growth dn, Yeast lifespan up)
CC(CCc1ccccc1)NC(=O)CNC(=S)N(Cc1cccs1)C1CCCC1 (stereo not drawn)	RAM inhibit 12 (no result: BB579 growth dn, Yeast lifespan up) | RAM 5-FOA inactive
O=C(/C=C/c1cccc([N+](=O)[O-])c1)NCCSCc1ccc(Cl)cc1Cl	RAM inhibit 12 | RAM 5-FOA inactive
CCOCCCNC(=O)C(NC(=O)c1ccccc1O)c1ccc(Cl)cc1 (stereo not drawn)	none (no result: BB579 growth dn, Yeast lifespan up)
O=C(/C=C/c1cccc([N+](=O)[O-])c1)NCCSCc1ccccc1Cl	RAM inhibit 12 | RAM 5-FOA inactive
O=S(=O)(/N=C(/Nc1ccccc1)C(F)(F)F)c1ccccc1	none
CCO[C@@H]1OC(C(=O)N2CCOCC2)=C[C@H](c2ccc(C(F)(F)F)cc2)[C@H]1CCCO	none (no result: BB579 growth dn, Yeast lifespan up)
CCc1nnc(NC(=O)c2ccc(-c3ccc([N+](=O)[O-])cc3Cl)o2)s1	none (no result: BB579 growth dn, Yeast lifespan up)
COc1ccc(CCN2C(=O)/C(=C\c3ccco3)SC2=S)cc1OC	RAM inhibit 12 (no result: BB579 growth dn, Yeast lifespan up) | RAM 5-FOA inactive
Cc1cc(SCC(=O)O)nc2ccccc12	none (no result: BB579 growth dn, Yeast lifespan up)
Cc1ccc(O)c(-c2cc(-c3cccc(Br)c3)n[nH]2)c1	RAM inhibit 12 (no result: BB579 growth dn, Yeast lifespan up) | RAM 5-FOA inactive
COc1cccc(CSc2nc3ccccc3cc2C=O)c1	Yeast lifespan up 84, RAM inhibit 12 | RAM 5-FOA inactive
COC(=O)[C@H](Cc1ccccc1)NC(=O)[C@@]1(C)C[C@@H]1[C@@H](NC(=O)OCc1ccccc1)c1ccccc1	RAM inhibit 13 | RAM 5-FOA inactive
COc1ccccc1N/C(=N/S(=O)(=O)c1ccc(C)cc1)c1ccc(Cl)cc1	none
Cc1ccccc1OCC(O)Cn1c2ccccc2c2ccccc21 (stereo not drawn)	RAM inhibit 13 | RAM 5-FOA inactive
CCOC(=O)CCCSc1nc(-c2ccc3c(c2)OCO3)cc(C(F)(F)F)c1C#N	RAM inhibit 14 | RAM 5-FOA inactive
CC1CC(C)CN(C(=O)C(NS(=O)(=O)c2ccc(Br)s2)c2ccccc2)C1 (stereo not drawn)	none
O=c1nc2n(c3ncccc13)CCCCC2	none (no result: BB579 growth dn, Yeast lifespan up)
CC(C)C(c1nnnn1Cc1ccccc1)N(Cc1ccco1)Cc1cccs1 (stereo not drawn)	RAM inhibit 13 | RAM 5-FOA inactive
CCc1c(C)sc(NC(=S)NC(C)C2CCCO2)c1C(=O)OC (stereo not drawn)	none (no result: BB579 growth dn, Yeast lifespan up)

Screens deposited in PubChem by SRMLSC.
